Activity calls are given as the source filed them. The rule behind the calls is not given here.
Key:
[1] = Cytotoxicity against human HeLa R19 cells assessed as reduction of cell viability at 0.5 to 50 uM by MTS assay; assay type: cell-based; details: hela r19, 50 µM
[2] = test system: Coxsackievirus B3; experiment: Antiviral activity against Coxsackievirus B3 infected in human HeLa R19 cells assessed as inhibition of viral replication at 5 to 50 uM after 7 hrs by luciferase reporter gene assay; assay type: functional, organism-based
Procedure, shortened: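 HeLa R19 subconfluent monolayers infected 30 min at 37 °C with Renilla luciferase-expressing CVB3, MOI 0.1 CCID50; virus replaced by medium with 0.5, 5 or 50 μM compound (5 mM DMSO stock) or matching DMSO. After 7 h, lysed and Renilla luciferase read; triplicates normalized to same-DMSO-dilution controls, shown as means ± SEM on log scale.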

[3] = Cytostatic activity against human NCI60 cells by SRB assay; assay type: functional; details: for CC50: read-out: LC50 (the source's name)
Procedure, shortened: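 NCI screen: single 10 μM dose first; active compounds then run at five concentrations on the same cell panel to give GI50, TGI and LC50, reported as averages over all cell lines; mean of two 5-dose tests, or one test where noted.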

[4] = test system: Nicotiana tabacum; experiment: Induction of morphological changes of golgi apparatus in tobacco mesophyll protoplast expressing Man1-RFP at 90 uM after 30 mins by confocal laser scanning microscopic analysis; assay type: functional
Procedure, shortened: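 Nicotiana tabacum cv. Petit Havana mesophyll protoplasts transiently expressing cis-Golgi marker Man1-RFP, treated 30 min with 90 μM compound (dissolved in DMSO) in half MS medium, untreated controls; observed by CLSM with 63× water-immersion objective.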

[5] = test system: HeLa; experiment: Induction of golgi apparatus disassembly in human HeLa cells at 5 uM incubated for 60 mins followed by compound washout measured after 2 hrs by confocal microscopic analysis; assay type: functional, cell-based
Procedure, shortened: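 Reassembly: HeLa cells given 5 μM final compound for 60 min at 37 °C, drug removed, then 2 h further in drug-free medium; fixed, anti-GM130 immunolabeled (paraformaldehyde fixation, Triton permeabilization, BSA block, Alexa 546 secondary) and examined by confocal microscopy; untreated medium controls.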

[6] = test system: Arabidopsis thaliana; experiment: Induction of morphological changes of golgi apparatus in Arabidopsis thaliana root cells expressing ST-YFP/VHAa1-RFP at 90 uM after 30 mins by confocal laser scanning microscopic analysis; assay type: functional
Procedure, shortened: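 Arabidopsis thaliana stably expressing VHAa1-RFP/N-ST-YFP grown from surface-sterilized seed on half-strength MS, 1% sucrose, 22 °C, 16 h days; roots treated 30 min with 90 μM compound (DMSO solution) in half MS medium, untreated controls; imaged by CLSM with 63× water-immersion objective.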

[7] = test system: HeLa; experiment: Induction of golgi apparatus disassembly in human HeLa cells at 5 uM after 30 to 60 mins by confocal microscopic analysis; assay type: functional, cell-based
Procedure, shortened: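 HeLa cells in DMEM, 10% FBS, penicillin/streptomycin, 2 mM L-glutamine, exposed to 5 μM final compound at 37 °C for 30 or 60 min; fixed 4% paraformaldehyde 20 min, NH4Cl quench, 0.5% Triton X-100 permeabilization, 5% BSA block, anti-GM130 (cis Golgi) with Alexa 546 secondary; confocal imaging.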

[8] = Toxicity in ip dosed mouse; assay type: organism-based; details: in vivo
[9] = test system: Coxsackievirus B3; experiment: Antiviral activity against Coxsackievirus B3 infected in human HeLa R19 cells assessed as inhibition of viral replication at 0.5 uM after 7 hrs by luciferase reporter gene assay; assay type: functional, organism-based
Procedure, shortened: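 HeLa R19 subconfluent monolayers infected 30 min at 37 °C with Renilla luciferase-expressing CVB3 (RLuc-CVB3), MOI 0.1 CCID50; inoculum replaced by medium with compound (0.5, 5 or 50 μM final; 5 mM DMSO stock) or matched DMSO control. After 7 h, cells lysed and Renilla luciferase read as replication measure; triplicates normalized to mean of same-DMSO-dilution controls.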

Question: What does the source list for `COCC[C@H]1CCC/C=C/[C@@H]2C[C@H](O)C[C@H]2[C@H](O)/C=C/C(=O)O1`?
Answer: Activity [1]: Non-toxic; inhibition [2]: Active; GI50 [3]: 0.0902 µM; TGI [3]: 5.78 µM; CC50 [3]: 42.3 µM

Question: Which Activity [1] does the source give for `O=C1/C=C/[C@@H](O)[C@@H]2C[C@@H](O)C[C@H]2/C=C/CCC[C@H](CCO)O1` here?
Answer: Non-toxic

Question: What about the inhibition [2] of the same molecule?
Answer: Active

Question: What about the GI50 [3] of the same molecule?
Answer: 0.178 µM

Question: What about the TGI [3] of the same molecule?
Answer: 7.69 µM

Question: What about the CC50 [3] of the same molecule?
Answer: 47.6 µM

Question: Which GI50 [3] does the source give for `O=C1/C=C/[C@@H](O)[C@@H]2C[C@@H](O)C[C@H]2/C=C/CCCCO1` here?
Answer: 0.631 µM

Question: And the TGI [3]?
Answer: 20.9 µM

Question: And the CC50 [3]?
Answer: 69.2 µM

Question: For `O=C1/C=C/[C@@H](O)[C@@H]2C[C@@H](O)C[C@H]2/C=C/CCC[C@H](CCc2ccc3cccnc3c2)O1`, which GI50 [3] is on record?
Answer: 0.262 µM

Question: What about the TGI [3] of the same molecule?
Answer: 7.61 µM

Question: What about the CC50 [3] of the same molecule?
Answer: 63.9 µM

Question: And the Activity [4]?
Answer: Active

Question: With `O=C1/C=C/[C@@H](O)[C@@H]2C[C@@H](O)C[C@H]2/C=C/CCC[C@H](CCc2ccccc2)O1` as the molecule, how does the Activity [1] read?
Answer: Non-toxic

Question: And the inhibition [2]?
Answer: Active

Question: What about the Activity [5] of the same molecule?
Answer: inactive

Question: And the GI50 [3]?
Answer: 0.0299 µM

Question: And the TGI [3]?
Answer: 2.04 µM

Question: What about the CC50 [3] of the same molecule?
Answer: 40 µM

Question: And the Activity [4]?
Answer: Active

Question: Which GI50 [3] does the source give for `O=C1/C=C/[C@@H](O)[C@@H]2C[C@@H](O)C[C@H]2/C=C/CCC[C@H](CO)O1` here?
Answer: 2.57 µM

Question: And the TGI [3]?
Answer: 38 µM

Question: What about the CC50 [3] of the same molecule?
Answer: 85.1 µM

Question: What does the source list for `O=C1/C=C/[C@@H](O)[C@@H]2C[C@@H](O)C[C@H]2/C=C/CCC[C@H](CCc2ccc(F)cc2)O1`?
Answer: Activity [1]: Non-toxic; inhibition [2]: Active

Question: Which Activity [1] does the source give for `CC(=O)[C@H]1CCC/C=C/[C@@H]2C[C@H](O)C[C@H]2[C@H](O)/C=C/C(=O)O1` here?
Answer: Non-toxic

Question: What about the inhibition [2] of the same molecule?
Answer: Active

Question: And the GI50 [3]?
Answer: 0.594 µM

Question: What about the TGI [3] of the same molecule?
Answer: 13.3 µM

Question: What about the CC50 [3] of the same molecule?
Answer: 61.7 µM

Question: Which results are given for `CC(=O)Nc1ccc(CC[C@H]2CCC/C=C/[C@@H]3C[C@H](O)C[C@H]3[C@H](O)/C=C/C(=O)O2)cc1`?
Answer: Activity [1]: Non-toxic; inhibition [2]: Active; GI50 [3]: 0.152 µM; TGI [3]: 5.7 µM; CC50 [3]: 51.6 µM; Activity [4]: Active

Question: For `O=C1/C=C/[C@@H](O)[C@@H]2C[C@@H](O)C[C@H]2/C=C/CCC[C@H](CCc2cccc3ccccc23)O1`, which Activity [1] is on record?
Answer: Non-toxic

Question: And the inhibition [2]?
Answer: Active

Question: And the Activity [5]?
Answer: inactive

Question: What about the GI50 [3] of the same molecule?
Answer: 0.0739 µM

Question: What about the TGI [3] of the same molecule?
Answer: 2.28 µM

Question: And the CC50 [3]?
Answer: 25.1 µM

Question: For `CC[C@H]1CCC/C=C/[C@@H]2C[C@H](O)C[C@H]2[C@H](O)/C=C/C(=O)O1`, which Activity [6] is on record?
Answer: Active

Question: And the GI50 [3]?
Answer: 0.0446 µM

Question: And the TGI [3]?
Answer: 5.82 µM

Question: And the CC50 [3]?
Answer: 35.8 µM

Question: What does the source list for `C=C[C@H]1CCC/C=C/[C@@H]2C[C@H](O)C[C@H]2[C@H](O)/C=C/C(=O)O1`?
Answer: Activity [1]: Non-toxic; inhibition [2]: Active; Activity [7]: Active; Activity [6]: Active; GI50 [3]: 0.0319 µM; TGI [3]: 4.91 µM; CC50 [3]: 39 µM

Question: Which results are given for `C[C@H]1CCC/C=C/[C@@H]2C[C@H](O)C[C@H]2[C@H](O)/C=C/C(=O)O1` [BREFELDIN A]?
Answer: LD50 [8]: > 200 mg/kg; Activity [1]: Non-toxic; inhibition [9]: Active; inhibition [2]: Active; Activity [5]: inactive; Activity [7]: Active; Activity [6]: Active; GI50 [3]: 0.0206 µM; TGI [3]: 3.48 µM; CC50 [3]: 52.6 µM; Activity [4]: Active

Question: For `O=C1/C=C/[C@@H](O)[C@@H]2C[C@@H](O)C[C@H]2/C=C/CCC[C@H](C(F)(F)F)O1`, which GI50 [3] is on record?
Answer: 0.321 µM

Question: And the TGI [3]?
Answer: 5.49 µM

Question: What about the CC50 [3] of the same molecule?
Answer: 48.2 µM

Question: With `O=C1/C=C/[C@@H](O)[C@@H]2C[C@@H](O)C[C@H]2/C=C/CCC[C@H](CCOCc2ccccc2)O1` as the molecule, how does the Activity [1] read?
Answer: Non-toxic

Question: And the inhibition [2]?
Answer: Active

Question: What about the GI50 [3] of the same molecule?
Answer: 0.0809 µM

Question: And the TGI [3]?
Answer: 5.05 µM

Question: And the CC50 [3]?
Answer: 35.5 µM

Question: With `O=C1/C=C/[C@@H](O)[C@@H]2C[C@@H](O)C[C@H]2/C=C/CCC[C@H](CCc2ccc(C(F)(F)F)cc2)O1` as the molecule, how does the Activity [1] read?
Answer: Non-toxic

Question: And the inhibition [9]?
Answer: Active

Question: And the inhibition [2]?
Answer: Active

Question: What about the Activity [5] of the same molecule?
Answer: inactive

Question: And the Activity [7]?
Answer: Active

Question: And the GI50 [3]?
Answer: 0.212 µM

Question: And the TGI [3]?
Answer: 5.97 µM

Question: And the CC50 [3]?
Answer: 66.2 µM

Question: And the Activity [4]?
Answer: Active

Question: With `Nc1ccc(CC[C@H]2CCC/C=C/[C@@H]3C[C@H](O)C[C@H]3[C@H](O)/C=C/C(=O)O2)cc1` as the molecule, how does the GI50 [3] read?
Answer: 0.0343 µM

Question: And the TGI [3]?
Answer: 2.68 µM

Question: And the CC50 [3]?
Answer: 56.3 µM

Question: What does the source list for `C=C[C@@H]1CCC/C=C/[C@@H]2C[C@H](O)C[C@H]2[C@H](O)/C=C/C(=O)O1`?
Answer: GI50 [3]: 0.631 µM; TGI [3]: 17.8 µM; CC50 [3]: 66.3 µM

— ChEMBL document CHEMBL2401635, “Synthesis and biological properties of novel brefeldin A analogues” (J Med Chem, 2013)
